One experiment deals with T1, Bcl-2-like protein 2 (Homo sapiens, UniProt Q92843).
T1 sequence (Q92843 whole entry): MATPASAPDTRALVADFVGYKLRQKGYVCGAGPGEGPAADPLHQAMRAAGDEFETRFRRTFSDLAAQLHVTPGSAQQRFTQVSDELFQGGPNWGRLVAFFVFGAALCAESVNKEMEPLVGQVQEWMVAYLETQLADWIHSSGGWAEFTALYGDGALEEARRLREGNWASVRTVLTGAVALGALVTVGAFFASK
Kind of experiment: Inhibition of Bclw by FP assay. The method in brief:
(§1)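 Run in 20 mM potassium phosphate pH 7.4 with 1 mM EDTA, 50 mM NaCl and 0.05% Pluronic F-68, at 10% final DMSO. Polarization read at ex 485/em 535 nm after 2 h at room temperature.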

In experiment [1] the target is Apoptosis regulator Bcl-2 (Homo sapiens) (UniProt P10415). Put plainly: Inhibition of Bcl2 by FP assay. Put shortly:
as §1

Another experiment has as its system HL-60. Put plainly: Antiproliferative activity against HL60 cells by WST-1 assay. The following applies: Homo sapiens.
Experiment [2] concerns the target Bcl-2-like protein 1 (Homo sapiens) (UniProt Q07817). Put plainly: Inhibition of BclXL by FP assay. Put shortly:
as §1

For orientation: IC50 means the point on the concentration scale where inhibition reaches its midpoint. Broadly, the GI50 is the concentration giving 50% growth inhibition. Low values mean greater sensitivity of the cells, high ones lower sensitivity of the cells.

Active and inactive are the calls of the source. The calls are words filed in the database; no cut-off is given here.

Sequence of Bcl-2-like protein 1 (Homo sapiens) (Q07817 whole entry): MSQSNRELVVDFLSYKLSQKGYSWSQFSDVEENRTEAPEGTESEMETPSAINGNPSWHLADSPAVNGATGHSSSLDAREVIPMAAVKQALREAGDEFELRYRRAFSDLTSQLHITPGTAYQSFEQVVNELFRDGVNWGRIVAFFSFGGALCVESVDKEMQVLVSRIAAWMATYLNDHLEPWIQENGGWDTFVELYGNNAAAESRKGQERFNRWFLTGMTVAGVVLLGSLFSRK
Sequence of Apoptosis regulator Bcl-2 (Homo sapiens) (P10415 whole entry): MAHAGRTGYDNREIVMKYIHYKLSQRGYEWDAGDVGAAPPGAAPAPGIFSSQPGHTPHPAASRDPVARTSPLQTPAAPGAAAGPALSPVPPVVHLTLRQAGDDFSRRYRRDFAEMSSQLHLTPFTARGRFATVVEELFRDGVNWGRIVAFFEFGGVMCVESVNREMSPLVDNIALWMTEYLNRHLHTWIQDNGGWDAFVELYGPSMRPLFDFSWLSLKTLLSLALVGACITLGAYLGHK

`CCCCc1c(-c2ccccc2OC)ncn1Cc1cccc(-c2ccccc2)c1` had an IC50 at Bcl-2-like protein 2 of 26.9 µM. Also, the outcome in experiment [1] and in experiment [2] was inactive. Besides, in the experiment with HL-60, the GI50 stood at 13 µM.

With `CCCc1c(-c2ccccc2Oc2ccccc2)ncn1Cc1ccccc1OC`, the IC50 on Bcl-2-like protein 2 is 14 µM. For the same compound, the result in experiment [1] and in experiment [2] was inactive. Also, the concentration for 50% growth inhibition (GI50) in the experiment with HL-60 was 12.5 µM.

At Bcl-2-like protein 2, `CCCCc1c(-c2ccccc2Oc2ccccc2)ncn1CCc1ccccc1OC` had a half-inhibitory concentration (IC50) of 8.09 µM. Moreover, the outcome in experiment [1] and in experiment [2] was inactive. In the experiment on HL-60, this compound displayed a GI50 of 9.43 µM.

The values above are taken from ChEMBL document CHEMBL1139032, “Design and modular parallel synthesis of a MCR derived alpha-helix mimetic protein-protein interaction inhibitor scaffold” (Bioorg Med Chem Lett, 2006).
